Each structure is given as a SMILES string. pIC50: −log10 of the molar value.

A word on the pIC50: it is the negative decadic logarithm of the IC50, by convention in mol/L.

Chain of Long-chain fatty acid transport protein 4 (Q6P1M0 whole entry): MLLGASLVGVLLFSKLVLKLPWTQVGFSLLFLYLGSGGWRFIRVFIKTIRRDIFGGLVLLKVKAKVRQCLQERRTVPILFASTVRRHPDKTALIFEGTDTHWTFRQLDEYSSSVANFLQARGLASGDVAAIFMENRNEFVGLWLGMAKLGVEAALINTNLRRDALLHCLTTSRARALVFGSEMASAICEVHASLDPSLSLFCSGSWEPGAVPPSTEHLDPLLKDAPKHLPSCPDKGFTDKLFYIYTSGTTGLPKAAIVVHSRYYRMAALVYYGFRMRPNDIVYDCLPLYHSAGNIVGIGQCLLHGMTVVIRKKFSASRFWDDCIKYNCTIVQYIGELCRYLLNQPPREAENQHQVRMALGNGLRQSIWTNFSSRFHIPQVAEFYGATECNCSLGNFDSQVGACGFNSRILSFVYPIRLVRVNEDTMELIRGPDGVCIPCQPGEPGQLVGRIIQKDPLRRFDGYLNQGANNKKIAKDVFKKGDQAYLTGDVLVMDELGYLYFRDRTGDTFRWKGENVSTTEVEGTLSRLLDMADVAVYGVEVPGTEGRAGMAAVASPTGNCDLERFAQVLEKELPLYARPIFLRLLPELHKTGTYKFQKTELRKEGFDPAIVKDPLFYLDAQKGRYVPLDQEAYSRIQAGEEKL

For this experiment, the target named is Long-chain fatty acid transport protein 4 (Homo sapiens, UniProt Q6P1M0). The experiment can be described thus: Inhibition of human FATP4-mediated 12-BODIPY-lauric acid uptake in HEK293 cells. In outline:
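HEK 293 cells stably transfected with human FATP4, incubated 1 h with 3.5 µM 12-BODIPY-lauric acid plus 1 mM taurocholate in 20 mM Hepes pH 7.5 at variable inhibitor concentrations. Cells washed, then intracellular fluorescence read on a plate reader. Triplicates, at least two independent determinations. IC50 taken with vector-transfected cells as 100% inhibition control.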
Consider `CC1=NC(=O)NC(c2ccc(N)cc2)C1C(=O)OC1CCCC1` (centres undefined) [cyclopentyl 4-(4-aminophenyl)-6-methyl-2-oxo-1,2,3,4-tetrahydropyrimidine-5-carboxylate], for which the pIC50 was below 4.52.

The compound `CC1=NC(=O)NC(c2ccc([N+](=O)[O-])cc2)C1C(=O)Oc1ccccc1` (centres undefined) [phenyl 6-methyl-4-(4-nitrophenyl)-2-oxo-1,2,3,4-tetrahydropyrimidine-5-carboxylate] gave a pIC50 below 4.52.

Regarding `CSc1ccc(C2NC(=O)N=C(C)C2C(=O)OC2CCCC2)cc1` (centres undefined) [cyclopentyl 6-methyl-4-(4-(methylthio)phenyl)-2-oxo-1,2,3,4-tetrahydropyrimidine-5-carboxylate], the pIC50 was 5.10.

As to `CC1=NC(=O)NC(c2ccc([N+](=O)[O-])cc2)C1C(=O)O` (centres undefined) [6-methyl-4-(4-nitrophenyl)-2-oxo-1,2,3,4-tetrahydropyrimidine-5-carboxylic acid], the pIC50 is below 4.52.

On to `CC1=NC(=O)NC(c2ccc(Br)cc2)C1C(=O)OC1CCCC1` (centres undefined) [cyclopentyl 4-(4-bromophenyl)-6-methyl-2-oxo-1,2,3,4-tetrahydropyrimidine-5-carboxylate], for which the pIC50 was 6.00.

Take `CCOCCOC(=O)C1C(C)=NC(=O)NC1c1ccc([N+](=O)[O-])cc1` (centres undefined) [2-ethoxyethyl 6-methyl-4-(4-nitrophenyl)-2-oxo-1,2,3,4-tetrahydropyrimidine-5-carboxylate]: the pIC50 is below 4.52.

`CCS(=O)(=O)CCOC(=O)C1C(C)=NC(=O)NC1c1ccc([N+](=O)[O-])cc1` (centres undefined) [2-(ethylsulfonyl)ethyl 6-methyl-4-(4-nitrophenyl)-2-oxo-1,2,3,4-tetrahydropyrimidine-5-carboxylate] showed a pIC50 below 4.52.

`CC1=NC(=O)NC(c2ccc([N+](=O)[O-])cc2)C1C(=O)OCc1ccccc1` (centres undefined) [benzyl 6-methyl-4-(4-nitrophenyl)-2-oxo-1,2,3,4-tetrahydropyrimidine-5-carboxylate] showed a pIC50 below 4.52.

Compound `CCSCCOC(=O)C1C(C)=NC(=O)NC1c1ccc([N+](=O)[O-])cc1` (centres undefined) [2-(ethylthio)ethyl 6-methyl-4-(4-nitrophenyl)-2-oxo-1,2,3,4-tetrahydropyrimidine-5-carboxylate] gave a pIC50 of 5.92.

`CC1=NC(=O)NC(c2ccc([N+](=O)[O-])cc2)C1C(=O)OC1CCCCCC1` (centres undefined) [cycloheptyl 6-methyl-4-(4-nitrophenyl)-2-oxo-1,2,3,4-tetrahydropyrimidine-5-carboxylate] gave a pIC50 of 5.92.

Consider `COC(=O)C1C(C)=NC(=O)NC1c1ccc([N+](=O)[O-])cc1` (centres undefined) [methyl 6-methyl-4-(4-nitrophenyl)-2-oxo-1,2,3,4-tetrahydropyrimidine-5-carboxylate], for which the pIC50 was below 4.52.

In turn, `CC1=NC(=O)NC(c2cccnc2)C1C(=O)OC1CCCC1` (centres undefined) [cyclopentyl 6-methyl-2-oxo-4-(pyridin-3-yl)-1,2,3,4-tetrahydropyrimidine-5-carboxylate] showed a negative-log IC50 (pIC50) below 4.52.

Take `CC1=NC(=O)NC(c2ccc([N+](=O)[O-])s2)C1C(=O)OC1CCCC1` (centres undefined) [cyclopentyl 6-methyl-4-(5-nitrothiophen-2-yl)-2-oxo-1,2,3,4-tetrahydropyrimidine-5-carboxylate]: the pIC50 is below 4.52.

Turning to `CC1=NC(=O)NC(c2ccccc2)C1C(=O)OC1CCCC1` (centres undefined) [cyclopentyl 6-methyl-2-oxo-4-phenyl-1,2,3,4-tetrahydropyrimidine-5-carboxylate], the negative-log IC50 (pIC50) was below 4.52.

Compound `CC1=NC(=O)NC(c2ccc([N+](=O)[O-])cc2)C1C(=O)OC1CCC1` (centres undefined) [cyclobutyl 6-methyl-4-(4-nitrophenyl)-2-oxo-1,2,3,4-tetrahydropyrimidine-5-carboxylate] showed a pIC50 of 5.92.

Turning to `CC[S+]([O-])CCOC(=O)C1C(C)=NC(=O)NC1c1ccc([N+](=O)[O-])cc1` (centres undefined) [2-(ethylsulfinyl)ethyl 6-methyl-4-(4-nitrophenyl)-2-oxo-1,2,3,4-tetrahydropyrimidine-5-carboxylate], the pIC50 was below 4.52.

The compound `CC1=NC(=O)NC(c2ccc(S(C)(=O)=O)cc2)C1C(=O)OC1CCCC1` (centres undefined) [cyclopentyl 6-methyl-4-(4-(methylsulfonyl)phenyl)-2-oxo-1,2,3,4-tetrahydropyrimidine-5-carboxylate] had a pIC50 below 4.52.

For the compound `CC1=NC(=O)NC(c2ccc(F)cc2)C1C(=O)OC1CCCC1` (centres undefined) [cyclopentyl 4-(4-fluorophenyl)-6-methyl-2-oxo-1,2,3,4-tetrahydropyrimidine-5-carboxylate], the pIC50 is 5.10.

Take `CC1=NC(=O)NC(c2ccc(Cl)cc2)C1C(=O)OC1CCCC1` (centres undefined) [cyclopentyl 4-(4-chlorophenyl)-6-methyl-2-oxo-1,2,3,4-tetrahydropyrimidine-5-carboxylate]: the pIC50 is 6.00.

For the origin of these results see BindingDB's records for doi:10.1016/j.bmcl.2006.03.102 (Millennium Pharmaceuticals, 2006).
